pEC50: −log10 of the molar value. Active and inactive are the calls of the source.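 The calls were made as follows: active = half-maximal effective dose for blocking growth of human endothelial cells at most 100 µM; inactive = the rest.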
The compounds below were run on HUVEC proliferation, viability ATP luminescence (assay: growth suppression of umbilical vein endothelial cells – cell-based, HUVEC, ATP luminescence, dose response (AID 822);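 also: cells exposed to compound for 72 h before the ATP read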).
How it was run: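 Assay system: HUVEC primary endothelial cells, low passage (≤12) | Doses: 0.039–20 µM, 0.2% DMSO | Incubation: 72 h compound exposure at 37 °C | Detection: CellTiter-Glo ATP luminescence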

Row | Structure (SMILES) | pEC50 | EC50
1 | O=C(CCC1CCCC1)c1c(O)c2ccccc2oc1=O | 5.33 | –
2 | Cc1ccc(C(C)C)c(OCC(=O)Nc2ccc3c(c2)nc(CN2CCCC2)n3C)c1 | 4.84 | –
3 | O=c1[nH]c(=O)n(Cc2ccccc2)c2nc(-c3ccco3)cc(C(F)(F)F)c12 | 4.77 | –
4 | Cc1cccc(N2CCN(C(=O)Cn3sc4nc(C)cc(C)c4c3=O)CC2C)c1 (configuration not stated) | 4.91 | –
5 | c1ccc(CC2CCN(C3=Nc4cccc5cccc3c45)CC2)cc1 | 5.52 | –
6 | CCc1ccc2c(c1)/C(=C/C(=O)c1cccs1)C(=O)N2 | 5.15 | –
7 | Cc1cc(/C=C2\C(=N)N3C(SCc4ccccc4)=NSC3=NC2=O)c(C)n1Cc1ccccc1 | 5.27 | –
8 | Cc1oc(-c2ccc(Cl)cc2)nc1CN1CCC(C(=O)N2CCN(Cc3ccccc3)CC2)CC1 | 5.07 | –
9 | COc1cccc2sc(Nc3nnc(-c4ccc(F)cc4)o3)nc12 | 6.02 | –
10 | CC1CCCCN1S(=O)(=O)c1ccc(C(=O)Nc2nnc(-c3ccccc3Cl)o2)cc1 (configuration not stated) | 5.57 | –
11 | CCCCCn1c(CN2CCN(c3cc(Cl)ccc3C)CC2)nc2c1c(=O)[nH]c(=O)n2C | 5.49 | –
12 | COc1cccc(-c2nnc(Nc3nc4c(F)cccc4s3)o2)c1 | 5.07 | –
13 | COc1ccc(Cl)c(N2CCN(CCCNC(=O)Nc3ccc(C)cc3)CC2)c1 | 4.91 | –
14 | CC(C)c1nnc(NC(=O)CCS(=O)(=O)c2nc(-c3cccs3)cc(C(F)(F)F)n2)s1 | 5.00 | –
15 | Cc1ccc(C(=O)Nc2ncc(Cc3ccccc3)s2)o1 | 6.15 | –
16 | CCOC(=O)c1sc(NC(=O)CSc2nnnn2-c2ccc(C)c(C)c2)nc1C | 5.18 | –
17 | CN1CCN(Cc2cc(COCc3ccccc3)c3cccnc3c2O)CC1 | 5.22 | –
18 | O=[N+]([O-])c1ccc(/C=N/Nc2nc(N3CCCC3)nc(N3CCCC3)n2)o1 | 4.79 | –
19 | Cc1ccccc1-c1nc(CN2CCC(C(=O)NCCC3=CCCCC3)CC2)c(C)o1 | 5.17 | –
20 | Cc1ccc(C)c(N2CCN(CCCNC(=O)Cn3cc4c(n3)CCC(C)C4)CC2)c1 (configuration not stated) | 5.02 | –
21 | CCc1ccc(NC(=O)CCc2nc3cccnc3n2Cc2ccc(OC)cc2)cc1 | 4.88 | –
22 | CC(C)Cn1c(N)c(C(=O)NCc2cccs2)c2nc3ccccc3nc21 | 4.98 | –
23 | O=C(Nc1ccc(Cl)c(Cl)c1)C1=Cc2ccccc2OC1 | 5.10 | –
24 | Cc1ccccc1CS(=O)(=O)c1nnc([C@H](CC(C)C)NC(=O)OC(C)(C)C)o1 | 4.92 | –
25 | CCOC(=O)c1cccc2c1-c1ccccc1/C2=N/O | 5.88 | –
26 | Cc1ccc(C)c(C(C)NC(=O)C2C3CCC(O3)C2C(=O)O)c1 (configuration not stated) | 4.79 | –

Row | Structure (SMILES) | pEC50 | EC50
27 | NS(=O)(=O)c1ccc(N=Cc2c(O)n(C3CCCCC3)c(=O)n(C3CCCCC3)c2=O)cc1 | 5.30 | –
28 | CN1CCN(c2ccc(NC(=O)c3cccc(OCc4ccccc4)c3)cc2)CC1 | 4.94 | –
29 | Cc1ccc(S(=O)(=O)c2c(C)nn(C(C)(C)C)c2OC(=O)c2ccc(Br)o2)cc1 | 5.34 | –
30 | O=C(Nc1ccc(OC(F)F)c(Cl)c1)Nc1ccc2c(c1)OCO2 | 4.83 | –
31 | CC(=O)C(C(C)=O)c1c(Cl)c(O)c(O)c2c(C(=O)c3ccccc3)coc12 | 5.27 | –
32 | Cc1ccc(N=Nc2c(C)[nH][nH]c2=O)c(C)c1 | 5.12 | –
33 | Cc1ccc2c(c1)[nH]c1c(N3CCN(Cc4ccccc4)CC3)ncnc12 | 5.12 | –
34 | Cc1oc(-c2ccccc2F)nc1CN1CCC(C(=O)NCCC2=CCCCC2)CC1 | 4.91 | –
35 | COc1ccc2nc(NC(=O)CSC3=NCCS3)sc2c1 | 5.31 | –
36 | COC(=O)CS(=O)(=O)c1nnc([C@H](Cc2ccccc2)NC(=O)OC(C)(C)C)o1 | 5.05 | –
37 | CN(c1ccccc1)S(=O)(=O)c1ccc(C(=O)Nc2nnc(-c3ccc(F)cc3)o2)cc1 | 5.76 | –
38 | CCN(CC)c1ccc2c(c1)oc(=O)c1c(Cl)cc(=O)oc12 | 5.69 | –
39 | O=C1c2[nH]nc(-c3ccccc3O)c2C(c2cccc(Cl)c2)N1Cc1ccco1 (configuration not stated) | 4.96 | –
40 | Cc1ccc(Cn2nc(C)c(NC(=O)c3cc(-c4ccc5c(c4)OCO5)on3)c2C)cc1 | 4.99 | –
41 | Cc1nn(Cc2c(Cl)cccc2Cl)c(C)c1NC(=O)c1cc(C(C)C)on1 | 4.87 | –
42 | COc1cc2nc(N3CCN(C(=O)c4ccco4)CC3)nc(N)c2cc1OC | 4.95 | –
43 | CC(C)CNC(=O)c1coc(=O)c(Br)c1 | – | > 10 µM (inactive)
44 | Cc1ccc2[nH]c3c(N4CCN(Cc5ccccc5)CC4)ncnc3c2c1 | 5.09 | –
45 | COc1ccc(-c2nnc(NC(=O)c3ccc(S(=O)(=O)N4CCCc5ccccc54)cc3)o2)cc1 | 5.53 | –
46 | CN1CCN(c2ccccc2NC(=O)c2ccc(-c3ccc(Cl)cc3Cl)o2)CC1 | 5.20 | –
47 | N=c1c2c(-c3ccccc3)c(-c3ccccc3)n(Cc3ccco3)c2ncn1Cc1ccco1 | 5.74 | –
48 | Cc1ccc(/C=C/C(=O)c2ccccc2)cc1 | 4.77 | –
49 | Clc1ccc(COC(Cn2ccnc2)c2ccc(Cl)cc2Cl)cc1 (configuration not stated) | 5.20 | –
50 | CCCCc1oc2ccccc2c1C(=O)c1cc(I)c(OCCN(CC)CC)c(I)c1 | 5.24 | –
51 | CCOc1cc(N2CCOCC2)c(OCC)cc1NC(=O)COc1cccc2cccnc12 | 4.83 | –
52 | Cn1c(CNc2cccc(Cl)c2)nnc1SCC(=O)OC1CCCCC1 | 4.95 | –
